Reference: the EternaBench riboswitch data

System: MS2 coat protein
Assay: apparent Kd, MS2 coat protein; higher = weaker binding; RNA-MaP array; FMN 200 µM where present
Method in brief: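 Green signal was scaled to red-channel RNA signal and control-cluster median Fmax, and the apparent Kd was taken as the median of filtered per-cluster binding-curve fits. The binding series used SNAP-549-labelled MS2 coat protein from 0.7 or 1.5 nM, doubling to 3 µM, on designs transcribed by stalled E. coli RNA polymerase on Illumina sequencing-chip clusters. Each series ran without and then with constant ligand in 100 mM Tris-HCl pH 7.5, 80 mM KCl, 4 mM MgCl2, BSA, DTT, yeast tRNA and Tween-20.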

[1] = designed as: ON switch for flavin mononucleotide, no ligand
[2] = ligand present: flavin mononucleotide, designed as: ON switch for flavin mononucleotide
[3] = designed as: OFF switch for flavin mononucleotide, no ligand
[4] = ligand present: flavin mononucleotide, designed as: OFF switch for flavin mononucleotide

| Sequence | apparent Kd [1] [nM] | apparent Kd [2] [nM] | apparent Kd [3] [nM] | apparent Kd [4] [nM] |
| --- | --- | --- | --- | --- |
| GCUUUCGCAUGAGGAUAUGCUCGAGUUUAGAGAGCAGAAGGCAUGUCAUAAGACAUGAGGAUCACCCAUGUAGUUAAAAUUGCA | 164 | 10.7 | – | – |
| GCGUAUAAGGUGUAGCUAGACAUUCAAGAAGGGUGAAGAACAUGAGGAUCACCCAUGUAGUAGGUACAGGAUAUUGAUUUACGC | 656 | 372 | – | – |
| AAUAACAGAGGAUAUACUGUUUUAUGUGUUUGUUAUUUUGAACAUGAGGAUCACCCAUGUAGAAGGCUGAGUAA | – | – | 27.8 | 28.4 |
| UGUGCUAUGUAGAAGGCAGAUCUGAUUCAGAUCUGAGGAUAUACAUGAGGAUCACCCAUGUUAUGCACCAGCACGAGAGUGCAA | – | – | 8.13 | 16 |
| GUUGCUAUCGGAGGAUAUUCAUACCGGAAACGGACAUGAGGAUCACCCAUGUGCGGAAACGCUUGGGAGAAGGCCGAUAGCAAC | 210 | 22.1 | – | – |
| GUGGUCAGACAUGAGGAUCACCCAUGUGGAAUAAAUAACAGACAGGAUAUGUAAUAUAGGAUAUAACAGAAGGGUCGAUUGGUG | 89 | 77.9 | – | – |
| CCUUUCGGUGUCAGGAUAUACUGCGCCUGGCGCAAGUAGAAGGGACAUGAGGAUCACCCAUGUAGCGGGACCGA | – | – | 73.7 | 81.9 |
| ACGCCCUGAGGAUAUCUCAUCCCGCACAUGAGGAUCACCCAUGUUCUCCUCCGGGCUCCGAGAGAAGGCAGGCCCA | – | – | 54.7 | 95.2 |
| CGUGUCGCAUGAGGAUAUGGUCAGCUUUGCUGACCAGAAGGCAUGUCAAUAGACAUGAGGAUCACCCAUGUAGUUAAGACACGA | 592 | 39.8 | – | – |
| AACAGUACAGGAUAUACAUGAGGAUCACCCAUGUGAGAAUUAAGUGGCGUACCACUAUGUAGAAGGGUACUGGA | – | – | 103 | 225 |
| GGGUACAUCGGAGGAUAUCAUGUAAAUACAUGAGGAUCACCCAUGUCGAUGGAGACAUCGGAGAUUGAGAAGGCCGAUGUAGCG | 190 | 9.12 | – | – |
| GGAAGACAAAGUCUUCCAAUUCGAACAUGAGGAUCACCCAUGUAGGAUAUGCUACUCAAAGAGUAGCAGAAGGACAUGUGCUUU | – | – | 37.3 | 164 |
| CAUUUGUGAGGAUAUCAGGUGUGCUAGCGUACUGGUACAUCUGAGAAGGCACAUGAGGAUCACCCAUGUUCCUC | – | – | 50 | 312 |
| GGGUACAUCGGAGGAUAUCAUGUAAAUACAUGAGGAUCACCCAUGUUGAUGGAGACAUCGGAGAUUGAGAAGGCCGAUGUACCG | 41.9 | 6.03 | – | – |
| GCAAUGUGAUAAGGAUAUCCAAUGGCAUCCCUAGGAGAAGGUAUCACAUGAGGAUCACCCAUGUGAAGGACGGGUUAUCGCAAA | – | – | – | 211 |
| CGCUAGUCAGGAUAUACGCACAUGUCACCAGACGUGAAGGGACAUGAGGAUCACCCAUGUAGAAGGGACUAGCA | – | – | 87.9 | 203 |
| ACUAAUAGAGGAUAUACAGUUUAUUACAUGAGGAUCACCCAUGUUCUUCAAUGUAUAUAAGUAGAAGGCUAUGGAA | – | – | 43.3 | 187 |
| GGCGGAGACGUUAACAUGAGGAUCACCCAUGUCGAAGGAGAUGAGGAUAUCGUAUACGAUGUAUAUGAGAAGGCAUGGUCUGCC | 32.8 | 11.3 | – | – |
| UUACUUUUACAGAAGGUUUAAUAAUAUAUAAAAGAAGGAUAUGUAACAUGAGGAUCACCCAUGUUUCACCCACAUGAGGAUCAU | – | – | 11.5 | 9.79 |
| CGGGCUGCUGUGAGGAUAUGCCUGUGGGUGCGUGGGUAGAAGGCACAUGAGGAUCACCCAUGUCCUGCAGCUCG | – | – | – | 717 |
| GGAUGACAAAGUCAUCCUAUUCGAACAUGAGGAUCACCCAUGUAGGAUAUGCAACUCAAAGAGUUGCAGAAGGACAUGUGCUUU | – | – | 34.7 | 166 |

| Sequence | apparent Kd [1] [nM] | apparent Kd [2] [nM] | apparent Kd [3] [nM] | apparent Kd [4] [nM] |
| --- | --- | --- | --- | --- |
| GGAUAGGACAGAGGAUAUACGUGCUAGAGAUACUAGCAAAAUAUCCUCACAUGAGGAUCACCCAUGUAGAAGGCUGUCCUAUCG | – | – | 18.1 | 79 |
| CAGUACUGAGGAUAUACAUGAGGAUCACCCAUGUGUUCCAGCUAGGAAACUAGCAAUAGUAGAAGGCAGUACUG | – | – | 20.1 | 315 |
| ACAUGAGGAUCACCCAUGUUCACAUAGGAUAUUGAUUAUAUUGGUUUAAGAAUAGUAAUUGACCACAAGAAGGAUGCCUGAUCU | 12.2 | 9.7 | – | – |
| ACCGCUCGAGGAUAUACAUGAGGAUCACCCAUGUAACCCAGAAGCAAGGCCUCAGGAUGUAGAAGGCGACGCAA | – | – | 14 | 14.2 |
| UUAUUUUGUCAAGGAUAUGUAGUAUUGAUUUGAAAACAUGAGGAUCACCCAUGUAUAUGGUGGGAACAGAAGGUGAAUGUUGAA | – | – | 311 | 290 |
| GGCUAGUGAGGAUAUACGUGCACUCCUCAGUCGCCAGUCGGACAUGAGGAUCACCCAUGUAGAAGGUAUCGGCA | – | – | 27.8 | 30.2 |
| GCGCGGAACCUAGGAUAUCCGGCAUGGACGGGUGGUAGGUCUCCCACAUGAGGAUCACCCAUGUAGGAGAAGGAGGAUCACGGG | – | – | 6.17 | 6.83 |
| AAGCCUAAUGAGAAGGUGUGUAUAAAUUAUAUACAAGGAUAUCGGUCGAGCGUGUUGACAUGAGGAUCACCCAUGUUGAGGCUU | 10.3 | 6.22 | – | – |
| UGGUCAUGAUCAGGAUAUUAACAUGGGCUACAUUGAGAAGGGAUAGUGAGAUACGAACUGAACGACAUGAGGAUCACCCAUGUA | 59.7 | 44 | – | – |
| AUCGACAACAUCAUGGUGGAUCCUGAGGAUAUGAAUAGCUACAUGAGGAUCACCCAUGUCCCGCGUCAGAAGGCAGGUUUGAUC | 400 | 41.3 | – | – |
| UGCUAGUCAGGAUAUACGUACAUGUCAUUAGACGUGAAGGGACAUGAGGAUCACCCAUGUAGAAGGGACUAGCU | – | – | 42.4 | 149 |
| UUUUUACUUGUAGGAUAUGGAGACAUGAGGAUCACCCAUGUAUGAUAAGCUAAAUUAUGCUGUGGCCAGAAGGAUAUUAUUCUU | 48.2 | 53.7 | – | – |
| CCAGAGAUAUGAGGAUAUCGAGUGGAAUACACUCGAGAAGGCAUGUGAAAACAUGAGGAUCACCCAUGUAUGAUCUACUCUGGA | 52.2 | 24.4 | – | – |
| GUACUGUAGUGAGGAUAUACGAGUGCGAUAGCACGGCGAUCCAUUUAUACAUGAGGAUCACCCAUGUAGAAGGCACUUCAGUAC | – | – | 6.15 | 65.6 |
| AAAAUAUAAAGAGAGGAUAUCCAAAGAACCACAUGAGGAUCACCCAUGUAAAGAAAGAAUAAGUGGGAGAAGGCUCAAAUAAUAA | 187 | 29.2 | – | – |
| GGAUCCAACACAGGAUAUGCUGGACUUUGUCCAGCAGAAGGGUGAAGAACAUGAGGAUCACCCAUGUGGAUCCAUAUAUUUUAU | 262 | 16.5 | – | – |
| UUCGGCGCAGGAUAUACAGUUUUGUGUUGAAUCGGCGCGGGACAUGAGGAUCACCCAUGUAGAAGGGUGUUGAA | – | – | 682 | 470 |
| AAUCGCAGUGCAGGAUAUCCAAGGUUUGGCGAAGGAGAAGGGCAUGCGACAUGAGGAUCACCCAUGUAAAGUAUGGCGUCCUCU | – | – | 231 | 117 |
| GGAUAGGACAGAGGAUAUACCGAUAGGAUCUACUAUCGAAGAAUCCUCACAUGAGGAUCACCCAUGUAGAAGGCUGUCCUAUCG | – | – | 40.3 | 646 |
| AAUAACAGAGGAUAUACUGUUUUAUGUGUUUAUUAUUUUAAACAUGAGGAUCACCCAUGUAGAAGGCUGAAUAA | – | – | 42.6 | 42.8 |
| AGGUCAACCACAGGAUAUGGCUAGCAUAGCUAGCCAGAAGGGUGGUCGUUGCCAUGUACAUACAUGAGGAUCACCCAUGUAUCC | 179 | 54.7 | – | – |
